# Reference: ChEMBL document CHEMBL2434944, “Novel acetamidothiazole derivatives: synthesis and in vitro anticancer evaluation” (Eur J Med Chem, 2013)
# What was measured:
# [1] = system: SK-MEL-5; test: Growth inhibition of human SK-MEL-5 cells assessed as cell growth at 10^-5 M after 48 hrs by sulforhodamine B assay relative to control; format: functional; conditions: SK-MEL-5, 48 h, read-out: Activity
# Method in brief: (§1)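 NCI-60 single-dose screen at 10^-5 M. Cells grown in RPMI 1640 with 5% FBS and 2 mM L-glutamine, plated at 5,000–40,000 cells/well according to doubling time, and preincubated 24 h at 37°C, 5% CO2. Compound dissolved in DMSO and added. Exposure 48 h. Adherent cells fixed with cold TCA (10% final), suspension cells with 16% final TCA. Read-out is 0.4% SRB staining, dye solubilised in 10 mM Tris, absorbance at 515 nm. Percent growth is calculated against the time-zero plate and untreated control.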
# [2] = molecular target: Thymidylate synthase (Homo sapiens, UniProt P04818); test: Inhibition of human thymidylate synthase
# [3] = system: MDA-MB-231; test: Growth inhibition of human MDA-MB-231 cells assessed as cell growth at 10^-5 M after 48 hrs by sulforhodamine B assay relative to control; format: functional; conditions: MDA-MB-231, 48 h, read-out: Activity; method in brief: as §1
# [4] = system: KM12; test: Growth inhibition of human KM12 cells assessed as cell growth at 10^-5 M after 48 hrs by sulforhodamine B assay relative to control; format: functional; conditions: KM12, 48 h, read-out: Activity; method in brief: as §1
# [5] = system: SN12C; test: Growth inhibition of human SN12C cells assessed as cell growth at 10^-5 M after 48 hrs by sulforhodamine B assay relative to control; format: functional; conditions: read-out: Activity; method in brief: as §1
# [6] = system: LOX IMVI; test: Growth inhibition of human LOXIMVI cells assessed as cell growth at 10^-5 M after 48 hrs by sulforhodamine B assay relative to control; format: functional; conditions: read-out: Activity; method in brief: as §1
# [7] = system: U-251; test: Growth inhibition of human U251 cells assessed as cell growth at 10^-5 M after 48 hrs by sulforhodamine B assay relative to control; format: functional; conditions: U-251, 48 h, read-out: Activity
# Method in brief: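 NCI-60 single-dose screen, 10^-5 M final. Cells grown in RPMI 1640 with 5% FBS and 2 mM L-glutamine, seeded at 5,000–40,000 cells/well by doubling time. Preincubated 24 h at 37°C, 5% CO2. Compound in DMSO, diluted in medium with gentamicin, then 48 h exposure. Fixed with cold TCA, SRB stained, A515 read. Percent growth vs untreated control, time-zero plate corrected.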
# [8] = molecular target: Epidermal growth factor receptor (Homo sapiens, UniProt P00533); test: Inhibition of human EGFR
# [9] = system: CAKI-1; test: Growth inhibition of human CAKI-1 cells assessed as cell growth at 10^-5 M after 48 hrs by sulforhodamine B assay relative to control; format: functional; conditions: CAKI-1, 48 h, read-out: Activity; method in brief: as §1
# [10] = molecular target: T1, Leukotriene A-4 hydrolase (Homo sapiens, UniProt P09960); test: Inhibition of human leukotriene A-4 hydrolase
# T1 sequence (P09960 whole entry): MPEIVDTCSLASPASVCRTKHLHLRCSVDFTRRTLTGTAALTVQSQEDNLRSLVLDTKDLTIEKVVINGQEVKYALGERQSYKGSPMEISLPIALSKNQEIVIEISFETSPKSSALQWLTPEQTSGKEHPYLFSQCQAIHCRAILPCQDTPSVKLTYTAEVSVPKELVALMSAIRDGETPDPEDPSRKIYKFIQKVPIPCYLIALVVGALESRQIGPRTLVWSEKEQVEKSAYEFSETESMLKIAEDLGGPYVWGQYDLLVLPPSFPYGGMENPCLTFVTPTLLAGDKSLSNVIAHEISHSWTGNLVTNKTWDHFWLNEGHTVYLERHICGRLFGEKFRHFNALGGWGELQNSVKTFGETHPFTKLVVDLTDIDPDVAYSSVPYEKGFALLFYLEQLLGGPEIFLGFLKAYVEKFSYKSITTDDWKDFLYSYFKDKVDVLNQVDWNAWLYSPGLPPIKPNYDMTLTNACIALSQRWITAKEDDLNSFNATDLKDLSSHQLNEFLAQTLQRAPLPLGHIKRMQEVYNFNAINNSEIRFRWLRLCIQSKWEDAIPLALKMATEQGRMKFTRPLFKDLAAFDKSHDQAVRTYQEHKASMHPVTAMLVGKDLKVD
# [11] = system: NCI-H322M; test: Growth inhibition of human NCI-H322M cells assessed as cell growth at 10^-5 M after 48 hrs by sulforhodamine B assay relative to control; format: functional; conditions: read-out: Activity; method in brief: as §1
# [12] = system: OVCAR-5; test: Growth inhibition of human OVCAR5 cells assessed as cell growth at 10^-5 M after 48 hrs by sulforhodamine B assay relative to control; format: functional; conditions: OVCAR-5, 48 h, read-out: Activity; method in brief: as §1
# [13] = system: MOLT-4; test: Growth inhibition of human MOLT4 cells assessed as cell growth at 10^-5 M after 48 hrs by sulforhodamine B assay relative to control; format: functional; conditions: MOLT-4, 48 h, read-out: Activity; method in brief: as §1
# [14] = system: HL-60(TB); test: Growth inhibition of human HL-60(TB) cells assessed as cell growth at 10^-5 M after 48 hrs by sulforhodamine B assay relative to control; format: functional; conditions: HL-60, 48 h, read-out: Activity
# Method in brief: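 NCI-60 one-dose screen at 10^-5 M. Cells were grown in RPMI 1640 with 5% FBS and 2 mM L-glutamine and plated at 5,000–40,000 cells/well. They were preincubated 24 h at 37°C under 5% CO2, then exposed for 48 h. Suspension cells were fixed with 80% TCA (16% final) and stained with 0.4% SRB, read at 515 nm. Percent growth is versus untreated control, corrected for time-zero.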
# [15] = system: Malme-3M; test: Growth inhibition of human MALME-3M cells assessed as cell growth at 10^-5 M after 48 hrs by sulforhodamine B assay relative to control; format: functional; conditions: read-out: Activity; method in brief: as §1
# [16] = system: A498; test: Growth inhibition of human A498 cells assessed as cell growth at 10^-5 M after 48 hrs by sulforhodamine B assay relative to control; format: functional; conditions: A498, 48 h, read-out: Activity; method in brief: as §1
# [17] = system: NCI-H226; test: Growth inhibition of human NCI-H226 cells assessed as cell growth at 10^-5 M after 48 hrs by sulforhodamine B assay relative to control; format: functional; conditions: NCI-H226, 48 h, read-out: Activity; method in brief: as §1
# [18] = system: SNB-75; test: Growth inhibition of human SNB75 cells assessed as cell growth at 10^-5 M after 48 hrs by sulforhodamine B assay relative to control; format: functional; conditions: SNB-75, 48 h, read-out: Activity; method in brief: as §1
# [19] = system: HCT-15; test: Growth inhibition of human HCT15 cells assessed as cell growth at 10^-5 M after 48 hrs by sulforhodamine B assay relative to control; format: functional; conditions: HCT-15, 48 h, read-out: Activity; method in brief: as §1
# [20] = system: NCI-H23; test: Growth inhibition of human NCI-H23 cells assessed as cell growth at 10^-5 M after 48 hrs by sulforhodamine B assay relative to control; format: functional; conditions: NCI-H23, 48 h, read-out: Activity; method in brief: as §1
# [21] = system: SK-MEL-2; test: Growth inhibition of human SK-MEL-2 cells assessed as cell growth at 10^-5 M after 48 hrs by sulforhodamine B assay relative to control; format: functional; conditions: SK-MEL-2, 48 h, read-out: Activity; method in brief: as §1
# [22] = system: MDA-MB-435; test: Growth inhibition of human MDA-MB-435 cells assessed as cell growth at 10^-5 M after 48 hrs by sulforhodamine B assay relative to control; format: functional; conditions: MDA-MB-435, 48 h, read-out: Activity; method in brief: as §1
# Chain of Epidermal growth factor receptor (P00533 whole entry): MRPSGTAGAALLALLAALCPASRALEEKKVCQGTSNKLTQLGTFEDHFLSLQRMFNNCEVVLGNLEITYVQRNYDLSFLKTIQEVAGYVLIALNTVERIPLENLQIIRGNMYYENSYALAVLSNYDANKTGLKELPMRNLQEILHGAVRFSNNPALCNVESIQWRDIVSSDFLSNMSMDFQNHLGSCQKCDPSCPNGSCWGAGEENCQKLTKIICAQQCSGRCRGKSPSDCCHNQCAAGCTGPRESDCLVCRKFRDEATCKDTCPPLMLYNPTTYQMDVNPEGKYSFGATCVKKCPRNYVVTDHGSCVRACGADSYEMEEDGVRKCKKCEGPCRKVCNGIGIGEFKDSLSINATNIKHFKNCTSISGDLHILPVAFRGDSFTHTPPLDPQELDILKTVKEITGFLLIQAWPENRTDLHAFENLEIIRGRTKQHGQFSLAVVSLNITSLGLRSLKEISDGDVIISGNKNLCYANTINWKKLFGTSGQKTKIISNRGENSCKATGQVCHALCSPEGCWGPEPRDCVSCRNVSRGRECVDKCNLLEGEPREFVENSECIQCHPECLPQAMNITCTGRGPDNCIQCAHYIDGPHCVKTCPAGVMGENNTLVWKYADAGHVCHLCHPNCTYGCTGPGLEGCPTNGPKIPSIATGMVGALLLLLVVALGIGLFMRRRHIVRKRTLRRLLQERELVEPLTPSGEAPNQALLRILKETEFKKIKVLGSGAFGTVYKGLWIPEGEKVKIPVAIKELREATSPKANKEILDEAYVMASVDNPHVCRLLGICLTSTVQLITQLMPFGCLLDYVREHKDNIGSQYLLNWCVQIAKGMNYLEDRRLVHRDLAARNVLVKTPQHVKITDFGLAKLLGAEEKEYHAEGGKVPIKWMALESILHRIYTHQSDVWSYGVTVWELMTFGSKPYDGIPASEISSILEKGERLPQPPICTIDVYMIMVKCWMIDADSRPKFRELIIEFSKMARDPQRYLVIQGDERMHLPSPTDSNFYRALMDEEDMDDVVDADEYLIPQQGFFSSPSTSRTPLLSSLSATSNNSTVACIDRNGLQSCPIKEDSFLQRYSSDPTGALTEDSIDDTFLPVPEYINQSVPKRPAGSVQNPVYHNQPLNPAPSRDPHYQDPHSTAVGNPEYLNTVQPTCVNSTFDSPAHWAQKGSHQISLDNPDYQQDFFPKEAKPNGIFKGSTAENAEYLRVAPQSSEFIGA
# Chain of Thymidylate synthase (P04818 whole entry): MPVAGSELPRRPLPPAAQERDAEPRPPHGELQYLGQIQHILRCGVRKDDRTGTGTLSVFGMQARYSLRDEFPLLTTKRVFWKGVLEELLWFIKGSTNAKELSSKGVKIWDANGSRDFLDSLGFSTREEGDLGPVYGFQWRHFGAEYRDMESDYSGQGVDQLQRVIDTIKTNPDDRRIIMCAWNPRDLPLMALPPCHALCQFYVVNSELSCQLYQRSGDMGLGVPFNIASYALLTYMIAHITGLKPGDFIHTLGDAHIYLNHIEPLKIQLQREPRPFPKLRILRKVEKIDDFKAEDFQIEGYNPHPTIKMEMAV
Compound,growth at 10 µM [1],Ki [2],growth at 10 µM [3],growth at 10 µM [4],growth at 10 µM [5],growth at 10 µM [6],growth at 10 µM [7],Ki [8],growth at 10 µM [9],Ki [10],growth at 10 µM [11],growth at 10 µM [12],growth at 10 µM [13],growth at 10 µM [14],growth at 10 µM [15],growth at 10 µM [16],growth at 10 µM [17],growth at 10 µM [18],growth at 10 µM [19],growth at 10 µM [20],also measured
Cc1ccc(-c2csc(=N)n2CC(=O)N2CCOCC2)cc1,98.2%,4.06 µM,98.4%,110%,100%,92.8%,91.8%,22.9 µM,89.2%,3560 nM,111%,102%,99.7%,93.2%,131%,95.1%,94.3%,90.6%,98.1%,97.3%,growth at 10 µM [21]: 111%; growth at 10 µM [22]: 87.2%
CN1CCN(C(=O)Cn2c(-c3ccccc3)csc2=N)CC1,88.2%,1.14 µM,78.8%,102%,85.2%,87.3%,88.2%,41.6 µM,70.4%,629 nM,90.2%,110%,95.2%,100%,89.1%,92.6%,85.2%,56.5%,87.6%,90%,growth at 10 µM [21]: 118%; growth at 10 µM [22]: 104%
N=c1scc(-c2ccccc2)n1CC(=O)N1CCOCC1,95.5%,6.22 µM,95.1%,103%,101%,92%,95.1%,55.3 µM,76.2%,8650 nM,97.9%,96.3%,95.2%,118%,102%,117%,86.7%,59.4%,99.2%,95.8%,growth at 10 µM [21]: 106%; growth at 10 µM [22]: 101%
N=c1scc(-c2ccc(Cl)cc2)n1CC(=O)N1CCOCC1,96.5%,3.73 µM,97.5%,106%,86.9%,97.9%,88.3%,6.64 µM,84.4%,1060 nM,104%,113%,69.2%,96.6%,105%,75.5%,94.4%,75.3%,89.9%,95.6%,growth at 10 µM [21]: 107%; growth at 10 µM [22]: 84.6%
